Activity calls are given as the source filed them. The calls are words filed in the database; no cut-off is given here.
Columns and labels:
[1] = target: T1, Histone-lysine N-methyltransferase EHMT2 (Homo sapiens) (UniProt Q96KQ7); test: Inhibition of G9A in human MM1.S cells assessed as decrease in H3K9Me2 levels > 1 uM after 48 hrs by Western blot analysis; type: cell-based; conditions: dose microM >1, time 48.0 hrs
T1 sequence (whole entry): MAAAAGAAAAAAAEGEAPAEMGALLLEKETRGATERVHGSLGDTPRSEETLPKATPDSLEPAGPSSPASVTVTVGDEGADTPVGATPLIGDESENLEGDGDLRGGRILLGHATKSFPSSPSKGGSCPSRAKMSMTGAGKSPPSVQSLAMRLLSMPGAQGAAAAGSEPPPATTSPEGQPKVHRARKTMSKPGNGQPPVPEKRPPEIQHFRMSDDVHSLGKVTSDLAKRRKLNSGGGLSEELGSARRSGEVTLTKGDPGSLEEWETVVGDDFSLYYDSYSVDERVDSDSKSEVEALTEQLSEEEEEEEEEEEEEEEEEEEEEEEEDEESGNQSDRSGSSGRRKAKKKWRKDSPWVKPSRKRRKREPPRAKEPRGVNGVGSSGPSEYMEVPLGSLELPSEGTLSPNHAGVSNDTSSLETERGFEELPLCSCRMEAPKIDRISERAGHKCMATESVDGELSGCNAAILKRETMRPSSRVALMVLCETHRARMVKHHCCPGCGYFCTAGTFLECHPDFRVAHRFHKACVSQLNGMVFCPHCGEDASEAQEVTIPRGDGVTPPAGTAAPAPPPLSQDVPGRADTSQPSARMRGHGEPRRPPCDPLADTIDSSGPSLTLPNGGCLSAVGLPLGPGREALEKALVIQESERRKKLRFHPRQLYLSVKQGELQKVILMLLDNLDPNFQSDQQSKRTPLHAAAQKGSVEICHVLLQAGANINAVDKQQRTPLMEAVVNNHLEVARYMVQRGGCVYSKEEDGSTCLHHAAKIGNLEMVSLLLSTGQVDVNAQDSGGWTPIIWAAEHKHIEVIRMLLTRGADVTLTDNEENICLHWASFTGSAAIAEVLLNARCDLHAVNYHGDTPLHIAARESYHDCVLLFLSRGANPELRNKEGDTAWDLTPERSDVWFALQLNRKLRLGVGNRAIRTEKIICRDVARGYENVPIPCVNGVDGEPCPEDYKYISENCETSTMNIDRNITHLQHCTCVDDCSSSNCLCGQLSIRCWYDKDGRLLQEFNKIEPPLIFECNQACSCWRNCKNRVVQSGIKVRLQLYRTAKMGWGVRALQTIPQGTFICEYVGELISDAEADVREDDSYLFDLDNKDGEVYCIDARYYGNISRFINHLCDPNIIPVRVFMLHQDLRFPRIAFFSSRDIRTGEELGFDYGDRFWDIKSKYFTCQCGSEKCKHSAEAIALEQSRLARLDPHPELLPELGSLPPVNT
Summary of the method: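 MM1.S cells exposed 48 h across a concentration range. Global H3K9Ac and H3K9me2 read by Western blot; run in duplicate.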

MM1.S = test: Induction of DNA hypomethylation in human MM1.S cells assessed as CPG hypomethylation at position 5 at 10 nM measured after 5 days relative to control; type: cell-based; conditions: time 5.0 day
Summary of the method: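 MM1.S cells dosed every day for 5 days at 2 μM or 10 nM. DNA methylation at CpGs of the POU4F2 promoter read by pyrosequencing; run in duplicate.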

CYP1A2 = target: T2, CYP1A2 (Homo sapiens, UniProt P05177); test: Inhibition of CYP1A2 in human liver microsomes at 10 uM incubated for 10 mins in presence of NADPH by LC-MS/MS analysis relative to control; type: ADME
T2 sequence (P05177 whole entry): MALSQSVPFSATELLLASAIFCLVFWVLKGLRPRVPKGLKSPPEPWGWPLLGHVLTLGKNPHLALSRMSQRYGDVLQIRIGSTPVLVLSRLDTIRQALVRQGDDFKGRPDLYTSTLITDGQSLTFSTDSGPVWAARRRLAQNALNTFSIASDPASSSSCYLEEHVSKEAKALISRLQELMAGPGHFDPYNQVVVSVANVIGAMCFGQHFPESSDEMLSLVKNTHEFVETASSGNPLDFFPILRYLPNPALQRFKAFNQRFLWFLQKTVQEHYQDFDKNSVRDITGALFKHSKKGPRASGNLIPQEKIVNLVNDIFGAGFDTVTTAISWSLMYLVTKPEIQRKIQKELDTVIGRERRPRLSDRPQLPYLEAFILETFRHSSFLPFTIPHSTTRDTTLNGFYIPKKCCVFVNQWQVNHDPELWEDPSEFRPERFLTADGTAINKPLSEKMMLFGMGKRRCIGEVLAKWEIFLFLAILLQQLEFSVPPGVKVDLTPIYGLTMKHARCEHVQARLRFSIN

[2] = Stability of the compound in mouse pooled hepatocytes assessed as parent compound remaining incubated for 60 mins; type: ADME, cell-based, Hepatocyte; conditions: read-out: Stabilty
[3] = AUC (0 to 24 hrs) in BALB/c RAG2-/- gammaC-/- mouse at 10 mg/kg, ip measured up to 24 hrs by UPLC-triple quadrupole MS analysis; type: ADME, organism-based; set-up: route intraperitoneal, dose 10 mg/kg, time <=24; conditions: in vivo
[4] = Half life in BALB/c RAG2-/- gammaC-/- mouse at 10 mg/kg, ip measured up to 24 hrs by UPLC-triple quadrupole MS analysis; type: ADME, organism-based; conditions: in vivo
[5] = AUC (0 to 24 hrs) in BALB/c RAG2-/- gammaC-/- mouse at 10 mg/kg, ip using 80% saline 10% Tween20 and 10% DMSO formulation measured up to 24 hrs by UPLC-triple quadrupole MS analysis; type: ADME, organism-based; set-up: route intraperitoneal, dose 10 mg/kg, time <=24; conditions: in vivo

Compound | inhibition [1] | Activity (MM1.S) [%] | inhibition at 10 min, 10 µM (CYP1A2) [%] | remaining at 1 h [2] [%] | AUC(0-t) [3] [µM·h] | half-life [4] [h] | AUC(0-t) [5] [µM·h]
COc1cc2c(NCC3CCN(c4ncc(C(=O)NO)cn4)CC3)cc(-c3ccc(C)o3)nc2cc1OCCCN1CCCC1 | Active |  |  |  |  |  | 
COc1cc2nc(-c3ccc(C)o3)cc(NCC3CCN(c4ncc(C(=O)NO)cn4)CC3)c2cc1OC |  | 10 | 58.8 | 14.3 | 0.591 | 3.8 | 0.916

— ChEMBL document CHEMBL4834403, “Design and Synthesis of Novel Epigenetic Inhibitors Targeting Histone Deacetylases, DNA Methyltransferase 1, and Lysine Methyltransferase G9a with In Vivo Efficacy in Multiple Myeloma” (J Med Chem, 2021)
